Assay results: ChEMBL document CHEMBL2176905 (J Med Chem, 2012)
Counter-ions that a name gives are not always drawn. Active and inactive are the calls of the source. The calls are words filed in the database; no cut-off is given here. Residues, ends and D or L forms follow the SMILES beside them. *: point of attachment. PhAc = O=C(Cc1ccccc1)*; Tfa = O=C(C(F)(F)F)*; NHBu = CCCCN*

How the values were obtained:
Neutrophil elastase [1] = biological target: T1, Neutrophil elastase (Homo sapiens, UniProt P08246); experiment: Inhibition of human neutrophil elastase assessed as hydrolysis of N-succinyl-Ala-Ala-Pro-Val-p-nitroanilide incubated for 2 hrs measured for 20 mins by microplate reader analysis
T1 sequence (P08246 whole entry): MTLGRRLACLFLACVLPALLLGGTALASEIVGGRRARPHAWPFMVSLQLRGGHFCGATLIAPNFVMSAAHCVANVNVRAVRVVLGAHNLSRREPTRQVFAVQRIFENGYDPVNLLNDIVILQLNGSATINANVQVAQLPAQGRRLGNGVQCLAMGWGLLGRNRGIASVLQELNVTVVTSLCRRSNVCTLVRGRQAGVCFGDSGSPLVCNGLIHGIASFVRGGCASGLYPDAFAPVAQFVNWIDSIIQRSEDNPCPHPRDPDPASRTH
Outline: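 HNE (stock 2.8 μM in pH 5.5 acetate/0.5 M NaCl; final 30 nM) preincubated 2 h at 25 °C with inhibitor (final 0.5−50 μM, 7 concentrations) in 0.1 M HEPES, 0.5 M NaCl, pH 7.25, 5.5% DMSO. Suc-Ala-Ala-Pro-Val-pNA added (final 0.35 mM). Hydrolysis rate read kinetically at 405 nm, 25 °C, 20 min. Duplicates; IC50 derived.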

Prothrombin [2] = biological target: T2, Prothrombin (Homo sapiens, UniProt P00734); experiment: Inhibition of thrombin assessed as hydrolysis of H-D-Pro-L-Phe-L-Arg-p-nitroanilide incubated for 2 hrs measured for 20 mins by microplate reader analysis
Outline: (§1)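 Counter-screen in 0.1 M HEPES with 0.5 M NaCl, pH 7.25, 96-well format, duplicates. Chymotrypsin, trypsin and porcine pancreatic elastase were commercial; thrombin and plasminogen were purified in-house. Chromogenic substrate hydrolysis followed kinetically at 405 nm on a plate reader. Test compounds up to 100 μM maximum; AEBSF run as irreversible positive control with IC50 determined.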

Plasminogen [3] = biological target: T3, Plasminogen (Homo sapiens, UniProt P00747); experiment: Inhibition of plasmin assessed as hydrolysis of H-D-Val-L-Leu-L-Lys-p-nitroanilide incubated for 2 hrs measured for 20 mins by microplate reader analysis
T3 sequence (P00747 97-580 limits assumed): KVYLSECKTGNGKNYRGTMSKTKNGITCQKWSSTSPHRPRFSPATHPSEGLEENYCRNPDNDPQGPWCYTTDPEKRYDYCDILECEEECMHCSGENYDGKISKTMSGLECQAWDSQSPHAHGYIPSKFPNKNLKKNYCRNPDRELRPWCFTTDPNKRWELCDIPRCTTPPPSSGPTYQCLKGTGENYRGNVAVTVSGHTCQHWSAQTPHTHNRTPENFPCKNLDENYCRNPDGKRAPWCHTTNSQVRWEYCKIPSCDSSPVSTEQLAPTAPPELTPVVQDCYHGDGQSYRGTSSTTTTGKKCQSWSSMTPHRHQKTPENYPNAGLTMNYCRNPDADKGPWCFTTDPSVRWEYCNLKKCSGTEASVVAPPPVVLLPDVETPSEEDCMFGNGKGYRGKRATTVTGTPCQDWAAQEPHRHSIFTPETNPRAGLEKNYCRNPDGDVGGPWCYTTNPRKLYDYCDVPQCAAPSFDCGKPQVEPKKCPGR
T3 sequence (P00747 581-810 limits assumed): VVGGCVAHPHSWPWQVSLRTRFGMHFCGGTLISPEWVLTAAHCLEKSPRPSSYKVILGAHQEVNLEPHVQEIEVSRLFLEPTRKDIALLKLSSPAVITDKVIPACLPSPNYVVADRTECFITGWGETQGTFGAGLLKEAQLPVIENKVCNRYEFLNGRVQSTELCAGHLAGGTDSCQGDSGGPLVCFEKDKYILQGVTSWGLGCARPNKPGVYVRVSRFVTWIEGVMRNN
Outline: (§2)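 Selectivity panel run in duplicate in 0.1 M HEPES with 0.5 M NaCl, pH 7.25. p-Nitroanilide release was followed kinetically at 405 nm, with inhibitor tested up to 100 μM maximum. Plasmin came from plasminogen purified in-house; porcine pancreatic elastase was commercial. IC50 values were determined.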

Cathepsin G = biological target: T4, Cathepsin G (Homo sapiens, UniProt P08311); experiment: Inhibition of cathepsin G assessed as hydrolysis of N-succinyl-Ala-Ala-Pro-Phe-p-nitroanilide incubated for 2 hrs measured for 20 mins by microplate reader analysis
T4 sequence (P08311 whole entry): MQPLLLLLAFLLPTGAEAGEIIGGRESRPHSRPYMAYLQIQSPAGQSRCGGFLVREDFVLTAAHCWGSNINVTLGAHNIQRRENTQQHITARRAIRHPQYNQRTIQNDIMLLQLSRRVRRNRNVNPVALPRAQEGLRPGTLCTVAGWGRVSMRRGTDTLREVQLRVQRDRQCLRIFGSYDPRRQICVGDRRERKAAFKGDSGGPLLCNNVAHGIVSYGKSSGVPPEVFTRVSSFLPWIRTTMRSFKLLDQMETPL

Pancreatic elastase = Pancreatic elastase (Sus scrofa, UniProt P08419+P00772); experiment: Inhibition of porcine pancreatic elastase assessed as hydrolysis of N-succinyl-Ala-Ala-Ala-p-nitroanilide incubated for 2 hrs measured for 20 mins by microplate reader analysis; assay type: protein assay; outline: as §2
[4] = Inhibition of chymotrypsin assessed as hydrolysis of N-succinyl-Ala-Ala-Pro-Phe-p-nitroanilide incubated for 2 hrs measured for 20 mins by microplate reader analysis; outline: as §1
[5] = Inhibition of trypsin assessed as hydrolysis of H-D-Pro-L-Phe-L-Arg-p-nitroanilide incubated for 2 hrs measured for 20 mins by microplate reader analysis; outline: as §1
Neutrophil elastase [6] = biological target: T1, Neutrophil elastase; experiment: Inhibition of human neutrophil elastase
Neutrophil elastase [7] = biological target: T1, Neutrophil elastase; experiment: Noncompetitive inhibition of human neutrophil elastase assessed as hydrolysis of N-succinyl-Ala-Ala-Pro-Val-p-nitroanilide incubated for 2 hrs measured for 20 mins by Dixon and Cornish-Bowden analysis
Outline: (§3)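 Mechanism study: HNE (final 30 nM) preincubated 2 h at 25 °C with inhibitor (final 5−20 μM, 3 concentrations) in 0.1 M HEPES, 0.5 M NaCl, pH 7.25, 5.5% DMSO. Suc-Ala-Ala-Pro-Val-pNA added at two final levels, 0.0875 or 0.35 mM. Rate followed at 405 nm, 25 °C, 20 min. Duplicates; Dixon and Cornish-Bowden plots.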

[8] = biological target: T5, Cathepsin G (Homo sapiens) (UniProt P08311); experiment: Inhibition of cathepsin G assessed as hydrolysis of N-succinyl-Ala-Ala-Pro-Phe-p-nitroanilide at 100 uM incubated for 2 hrs measured for 20 mins by microplate reader analysis
T5 sequence (whole entry): T4 sequence (P08311 whole entry)

Prothrombin [9] = biological target: T2, Prothrombin; experiment: Inhibition of thrombin assessed as hydrolysis of H-D-Pro-L-Phe-L-Arg-p-nitroanilide at 100 uM incubated for 2 hrs measured for 20 mins by microplate reader analysis; outline: as §1
Plasminogen [10] = biological target: T3, Plasminogen; experiment: Inhibition of plasmin assessed as hydrolysis of H-D-Val-L-Leu-L-Lys-p-nitroanilide at 100 uM incubated for 2 hrs measured for 20 mins by microplate reader analysis; outline: as §1
Neutrophil elastase [11] = biological target: T1, Neutrophil elastase; experiment: Uncompetitive inhibition of human neutrophil elastase assessed as hydrolysis of N-succinyl-Ala-Ala-Pro-Val-p-nitroanilide incubated for 2 hrs measured for 20 mins by Dixon and Cornish-Bowden analysis; outline: as §3
[12] = Inhibition of trypsin assessed as hydrolysis of H-D-Pro-L-Phe-L-Arg-p-nitroanilide at 100 uM incubated for 2 hrs measured for 20 mins by microplate reader analysis; outline: as §1
[13] = Inhibition of chymotrypsin assessed as hydrolysis of N-succinyl-Ala-Ala-Pro-Phe-p-nitroanilide at 100 uM incubated for 2 hrs measured for 20 mins by microplate reader analysis; outline: as §1
[14] = biological target: Pancreatic elastase (Sus scrofa) (UniProt P08419+P00772); experiment: Inhibition of porcine pancreatic elastase assessed as hydrolysis of N-succinyl-Ala-Ala-Ala-p-nitroanilide at 100 uM incubated for 2 hrs measured for 20 mins by microplate reader analysis; assay type: protein assay; outline: as §1
[15] = Inhibition of HIV protease; design: species or system Human immunodeficiency virus

Structure (SMILES): CCCCNC(=O)CNC(=O)[C@H](CC(C)C)NC(=O)[C@@H](NC(=O)Cc1ccccc1)[C@@H](C)CC (PhAc-Ile-Leu-Gly-NHBu)
- IC50 (Neutrophil elastase [1]): 51 µM

Structure (SMILES): Cl.NCCc1ccc(S(=O)(=O)F)cc1 [4-AMINOETHYLBENZENESULFONYL FLUORIDE HYDROCHLORIDE]
- IC50 (Prothrombin [2]): 62 µM
- IC50 (Plasminogen [3]): 240 µM
- IC50 (Cathepsin G): 250 µM
- IC50 (Pancreatic elastase): 160 µM
- IC50 [4]: 12 µM
- IC50 [5]: 10 µM

Structure (SMILES): CCCCNC(=O)CC[Si](O)(O)[C@H](CC(C)C)NC(=O)[C@@H](NC(=O)Cc1ccc2ccccc2c1)[C@@H](C)CC
- IC50 (Neutrophil elastase [6]): 0.3 µM

Structure (SMILES): CCCCNC(=O)CNC(=O)[C@H](CC(C)C)NC(=O)[C@@H](NC(=O)Cc1ccc2ccccc2c1)[C@@H](C)CC
- IC50 (Prothrombin [2]): 100 µM
- IC50 (Plasminogen [3]): 99 µM
- IC50 (Pancreatic elastase): 55 µM
- IC50 [4]: 150 µM
- IC50 [5]: 89 µM
- Ki (Neutrophil elastase [7]): 18 µM
- IC50 (Neutrophil elastase [1]): 14 µM
- inhibition [8]: inactive

Structure (SMILES): CCCCNC(=O)CC[Si](O)(O)[C@H](CC(C)C)NC(=O)[C@@H](NC(=O)Cc1ccccc1)[C@@H](C)CC
- inhibition (Prothrombin [9]): inactive
- inhibition (Plasminogen [10]): inactive
- Ki (Neutrophil elastase [11]): 5 µM
- IC50 (Neutrophil elastase [1]): 38 µM
- inhibition [12]: inactive
- inhibition [13]: inactive
- inhibition [14]: inactive
- inhibition [8]: inactive

Structure (SMILES): CCCCNC(=O)CNC(=O)[C@H](CC(C)C)NC(=O)[C@@H](NC(C)=O)[C@@H](C)CC (Ac-Ile-Leu-Gly-NHBu)
- IC50 (Neutrophil elastase [1]): > 200 µM

Structure (SMILES): CCCCNC(=O)CC[Si](O)(O)[C@H](CC(C)C)NC(=O)[C@@H](NC(=O)c1ccc2ccccc2c1)[C@@H](C)CC
- inhibition (Prothrombin [9]): inactive
- inhibition (Plasminogen [10]): inactive
- Ki (Neutrophil elastase [11]): 4 µM
- IC50 (Neutrophil elastase [1]): 16 µM
- inhibition [12]: inactive
- inhibition [13]: inactive
- inhibition [14]: inactive
- inhibition [8]: inactive

Structure (SMILES): CCCCNC(=O)CC[Si](O)(O)[C@@H](CC(C)C)NC(=O)[C@@H](NC(=O)Cc1ccc2ccccc2c1)[C@@H](C)CC
- inhibition (Prothrombin [9]): inactive
- inhibition (Plasminogen [10]): inactive
- IC50 (Neutrophil elastase [6]): 0.3 µM
- Ki (Neutrophil elastase [11]): 3.5 µM
- IC50 (Neutrophil elastase [1]): 18 µM
- inhibition [12]: inactive
- inhibition [13]: inactive
- inhibition [14]: inactive
- inhibition [8]: inactive

Structure (SMILES): CCCCNC(=O)CNC(=O)[C@H](CC(C)C)NC(=O)[C@@H](NC(=O)C(F)(F)F)[C@@H](C)CC (Tfa-Ile-Leu-Gly-NHBu)
- IC50 (Neutrophil elastase [1]): > 200 µM

Structure (SMILES): CCCCNC(=O)CC[Si](c1ccccc1)(c1ccccc1)[C@H](CC(C)C)NC(=O)[C@@H](NC(=O)Cc1ccc2ccccc2c1)[C@@H](C)CC
- inhibition (Plasminogen [10]): inactive
- IC50 (Prothrombin [2]): 92 µM
- IC50 [4]: 110 µM
- IC50 [5]: 58 µM
- Ki (Neutrophil elastase [7]): 13 µM
- IC50 (Neutrophil elastase [1]): 14 µM
- inhibition [14]: inactive

Structure (SMILES): CC[C@H](C)[C@H](NC(=O)Cc1ccc2ccccc2c1)C(=O)N[C@@H](CC(C)C)[Si](C)(O)O
- IC50 (Neutrophil elastase [1]): 39 µM

Structure (SMILES): CCCCNC(=O)CC[Si](O)(O)[C@H](CC(C)C)NC(=O)[C@@H](NC(C)=O)[C@@H](C)CC
- IC50 (Neutrophil elastase [1]): > 200 µM

Structure (SMILES): O=C(N[C@H]1c2ccccc2C[C@H]1O)[C@H](Cc1ccccc1)C[Si](O)(O)C[C@@H](Cc1ccccc1)C(=O)N[C@H]1c2ccccc2C[C@H]1O
- Ki [15]: 0.0027 µM

Structure (SMILES): CCCCNC(=O)CC[Si](O)(O)[C@H](CC(C)C)NC(=O)[C@@H](NC(=O)C(F)(F)F)[C@@H](C)CC
- IC50 (Neutrophil elastase [1]): 46 µM
